ChEMBL document CHEMBL4038305, “Benzoxaborole Antimalarial Agents. Part 5. Lead Optimization of Novel Amide Pyrazinyloxy Benzoxaboroles and Identification of a Preclinical Candidate” (J Med Chem, 2017)

Tests used:
[1] = system: Plasmodium berghei; test: Antimalarial activity against Plasmodium berghei infected in Swiss Webster mouse assessed as mouse survival rate at 0.1 mg/kg administered once daily via oral gavage for 4 consecutive days beginning 1 hr after infection measured on day 7 post infection relative to control; assay type: functional
Outline: (§1)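 Mice given an intraperitoneal injection of P. berghei-infected erythrocytes taken from a previously infected animal. Oral dosing once daily for 4 consecutive days, starting 1 h after infection. Vehicle: polyethylene glycol 300/propylene glycol/water (weight ratio 55/25/20). Percent survival recorded daily from day 4 to day 20. Chloroquine 30 mg/kg and vehicle-only groups served as controls.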

[2] = system: Plasmodium berghei; test: Antimalarial activity against Plasmodium berghei infected in Swiss Webster mouse assessed as mouse survival rate at 11 mg/kg administered once daily via oral gavage for 4 consecutive days beginning 1 hr after infection measured on day 6 post infection relative to control; assay type: functional
Outline: (§2)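 P. berghei-infected erythrocytes taken from a previously infected mouse were injected intraperitoneally. Oral dosing, once daily for 4 consecutive days, began 1 h after infection, in polyethylene glycol 300/propylene glycol/water (55/25/20 by weight). Chloroquine at 30 mg/kg was the positive control, with a vehicle-only group. Percent survival was recorded daily from day 4 to day 20.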

[3] = system: Plasmodium berghei; test: Antimalarial activity against Plasmodium berghei infected in Swiss Webster mouse assessed as mouse survival rate at 3.7 mg/kg administered once daily via oral gavage for 4 consecutive days beginning 1 hr after infection measured on day 4 post infection relative to control; assay type: functional; outline: as §2
[4] = system: Plasmodium berghei; test: Antimalarial activity against Plasmodium berghei infected in Swiss Webster mouse assessed as mouse survival rate at 33 mg/kg administered once daily via oral gavage for 4 consecutive days beginning 1 hr after infection measured on day 14 post infection relative to control; assay type: functional; outline: as §2
[5] = system: Plasmodium berghei; test: Antimalarial activity against Plasmodium berghei infected in Swiss Webster mouse assessed as mouse survival rate at 11 mg/kg administered once daily via oral gavage for 4 consecutive days beginning 1 hr after infection measured on day 4 post infection relative to control; assay type: functional; outline: as §2
[6] = system: Plasmodium berghei; test: Antimalarial activity against Plasmodium berghei infected in Swiss Webster mouse assessed as mouse survival rate at 0.4 mg/kg administered once daily via oral gavage for 4 consecutive days beginning 1 hr after infection measured on day 7 post infection relative to control; assay type: functional; outline: as §1
[7] = system: Plasmodium berghei; test: Antimalarial activity against Plasmodium berghei infected in Swiss Webster mouse assessed as mouse survival rate at 33 mg/kg administered once daily via oral gavage for 4 consecutive days beginning 1 hr after infection measured on day 4 post infection relative to control; assay type: functional; outline: as §2
[8] = system: Plasmodium berghei; test: Antimalarial activity against Plasmodium berghei infected in Swiss Webster mouse assessed as mouse survival rate at 33 mg/kg administered once daily via oral gavage for 4 consecutive days beginning 1 hr after infection measured on day 13 post infection relative to control; assay type: functional; outline: as §2
[9] = system: Plasmodium berghei; test: Antimalarial activity against Plasmodium berghei infected in Swiss Webster mouse assessed as mouse survival rate at 11 mg/kg administered once daily via oral gavage for 4 consecutive days beginning 1 hr after infection measured on day 5 post infection relative to control; assay type: functional; outline: as §2
[10] = system: Plasmodium berghei; test: Antimalarial activity against Plasmodium berghei infected in Swiss Webster mouse assessed as mouse survival rate at 100 mg/kg administered once daily via oral gavage for 4 consecutive days beginning 1 hr after infection measured on day 11 post infection relative to control; assay type: functional; outline: as §1
[11] = system: Plasmodium berghei; test: Antimalarial activity against Plasmodium berghei infected in Swiss Webster mouse assessed as mouse survival rate at 100 mg/kg administered once daily via oral gavage for 4 consecutive days beginning 1 hr after infection measured on day 13 post infection relative to control; assay type: functional; outline: as §1
[12] = system: Plasmodium berghei; test: Antimalarial activity against Plasmodium berghei infected in Swiss Webster mouse assessed as mouse survival rate at 33 mg/kg administered once daily via oral gavage for 4 consecutive days beginning 1 hr after infection measured on day 12 post infection relative to control; assay type: functional; outline: as §2
[13] = system: Plasmodium berghei; test: Antimalarial activity against Plasmodium berghei infected in Swiss Webster mouse assessed as mouse survival rate at 33 mg/kg administered once daily via oral gavage for 4 consecutive days beginning 1 hr after infection measured on day 6 post infection relative to control; assay type: functional; outline: as §2
[14] = system: Plasmodium berghei; test: Antimalarial activity against Plasmodium berghei infected in Swiss Webster mouse assessed as mouse survival rate at 11 mg/kg administered once daily via oral gavage for 4 consecutive days beginning 1 hr after infection measured on day 8 post infection relative to control; assay type: functional; outline: as §2
[15] = system: Plasmodium berghei; test: Antimalarial activity against Plasmodium berghei infected in Swiss Webster mouse assessed as mouse survival rate at 33 mg/kg administered once daily via oral gavage for 4 consecutive days beginning 1 hr after infection measured on day 5 post infection relative to control; assay type: functional; outline: as §2
[16] = system: Plasmodium berghei; test: Antimalarial activity against Plasmodium berghei infected in Swiss Webster mouse assessed as mouse survival rate at 33 mg/kg administered once daily via oral gavage for 4 consecutive days beginning 1 hr after infection measured on day 7 post infection relative to control; assay type: functional; outline: as §2
[17] = system: Plasmodium berghei; test: Antimalarial activity against Plasmodium berghei infected in Swiss Webster mouse assessed as mouse survival rate at 3.7 mg/kg administered once daily via oral gavage for 4 consecutive days beginning 1 hr after infection measured on day 6 post infection relative to control; assay type: functional; outline: as §2
[18] = system: Plasmodium berghei; test: Antimalarial activity against Plasmodium berghei infected in Swiss Webster mouse assessed as mouse survival rate at 100 mg/kg administered once daily via oral gavage for 4 consecutive days beginning 1 hr after infection measured on day 5 post infection relative to control; assay type: functional; outline: as §1
[19] = system: Plasmodium berghei; test: Antimalarial activity against Plasmodium berghei infected in Swiss Webster mouse assessed as mouse survival rate at 100 mg/kg administered once daily via oral gavage for 4 consecutive days beginning 1 hr after infection measured on day 7 post infection relative to control; assay type: functional; outline: as §1
[20] = system: Plasmodium falciparum; test: Antimalarial activity against chloroquine-resistant Plasmodium falciparum W2 infected in human erythrocytes after 48 hrs by YOYO-1 dye based flow cytometric analysis; assay type: functional, cell-based; details: W2, 48 h
Outline: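 P. falciparum W2 cultures were exposed to the compound for 48 h, with artemisinin and chloroquine as reference controls. IC50 was taken from two independent replicates.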

[21] = system: Plasmodium berghei; test: Antimalarial activity against Plasmodium berghei infected in Swiss Webster mouse assessed as mouse survival rate at 100 mg/kg administered once daily via oral gavage for 4 consecutive days beginning 1 hr after infection measured on day 14 post infection relative to control; assay type: functional; outline: as §1
[22] = system: Plasmodium berghei; test: Antimalarial activity against Plasmodium berghei infected in Swiss Webster mouse assessed as mouse survival rate at 100 mg/kg administered once daily via oral gavage for 4 consecutive days beginning 1 hr after infection measured on day 9 post infection relative to control; assay type: functional; outline: as §1
[23] = system: Plasmodium berghei; test: Antimalarial activity against Plasmodium berghei infected in Swiss Webster mouse assessed as mouse survival rate at 100 mg/kg administered once daily via oral gavage for 4 consecutive days beginning 1 hr after infection measured on day 12 post infection relative to control; assay type: functional; outline: as §1
[24] = system: Plasmodium berghei; test: Antimalarial activity against Plasmodium berghei infected in Swiss Webster mouse assessed as mouse survival rate at 33 mg/kg administered once daily via oral gavage for 4 consecutive days beginning 1 hr after infection measured on day 9 post infection relative to control; assay type: functional; outline: as §2
[25] = system: Plasmodium berghei; test: Antimalarial activity against Plasmodium berghei infected in Swiss Webster mouse assessed as mouse survival rate at 100 mg/kg administered once daily via oral gavage for 4 consecutive days beginning 1 hr after infection measured on day 6 post infection relative to control; assay type: functional; outline: as §1
[26] = system: Plasmodium berghei; test: Antimalarial activity against Plasmodium berghei infected in Swiss Webster mouse assessed as mouse survival rate administered once daily via oral gavage for 4 consecutive days beginning 1 hr after infection measured on day 4 post infection; assay type: functional; outline: as §1
[27] = system: Plasmodium berghei; test: Antimalarial activity against Plasmodium berghei infected in Swiss Webster mouse assessed as mouse survival rate at 1.2 mg/kg administered once daily via oral gavage for 4 consecutive days beginning 1 hr after infection measured on day 5 post infection relative to control; assay type: functional; outline: as §1

Cc1c(Oc2cnc(C(=O)N3CC(O)(C(F)(F)F)C3)cn2)ccc2c1B(O)OC2
survival at 0.1 mg/kg [1]: 0% | survival at 11 mg/kg [2]: 100% | survival at 3.7 mg/kg [3]: 100% | survival at 33 mg/kg [4]: 0% | survival at 11 mg/kg [5]: 100% | survival at 0.4 mg/kg [6]: 0% | survival at 33 mg/kg [7]: 100% | survival at 33 mg/kg [8]: 50% | survival at 11 mg/kg [9]: 100% | survival at 100 mg/kg [10]: 100% | survival at 100 mg/kg [11]: 100% | survival at 33 mg/kg [12]: 50% | survival at 33 mg/kg [13]: 100% | survival at 11 mg/kg [14]: 0% | survival at 33 mg/kg [15]: 100% | survival at 33 mg/kg [16]: 100% | survival at 3.7 mg/kg [17]: 100% | survival at 100 mg/kg [18]: 100% | survival at 100 mg/kg [19]: 100% | IC50 [20]: 6.6 nM | survival at 100 mg/kg [21]: 100% | survival at 100 mg/kg [22]: 100% | survival at 100 mg/kg [23]: 100% | survival at 33 mg/kg [24]: 100% | survival at 100 mg/kg [25]: 100% | ED90 [26]: 5.7 mg/kg

Cc1c(Oc2cnc(C(=O)N3CC(O)(C(C)C)C3)cn2)ccc2c1B(O)OC2
survival at 0.1 mg/kg [1]: 0% | survival at 11 mg/kg [2]: 100% | survival at 3.7 mg/kg [3]: 100% | survival at 33 mg/kg [4]: 0% | survival at 11 mg/kg [5]: 100% | survival at 0.4 mg/kg [6]: 0% | survival at 33 mg/kg [7]: 100% | survival at 33 mg/kg [8]: 100% | survival at 11 mg/kg [9]: 100% | survival at 100 mg/kg [10]: 100% | survival at 100 mg/kg [11]: 100% | survival at 33 mg/kg [12]: 100% | survival at 33 mg/kg [13]: 100% | survival at 11 mg/kg [14]: 60% | survival at 33 mg/kg [15]: 100% | survival at 33 mg/kg [16]: 100% | survival at 3.7 mg/kg [17]: 100% | survival at 100 mg/kg [18]: 100% | survival at 100 mg/kg [19]: 100% | IC50 [20]: 40.7 nM | survival at 100 mg/kg [21]: 100% | survival at 100 mg/kg [22]: 100% | survival at 100 mg/kg [23]: 100% | survival at 33 mg/kg [24]: 100% | survival at 100 mg/kg [25]: 100% | ED90 [26]: 4.5 mg/kg

CCC[C@H](CO)NC(=O)c1cnc(Oc2ccc3c(c2C)B(O)OC3)cn1
survival at 11 mg/kg [2]: 100% | survival at 3.7 mg/kg [3]: 100% | survival at 11 mg/kg [5]: 100% | survival at 33 mg/kg [7]: 100% | survival at 11 mg/kg [9]: 100% | survival at 100 mg/kg [10]: 20% | survival at 100 mg/kg [11]: 20% | survival at 33 mg/kg [13]: 100% | survival at 33 mg/kg [15]: 100% | survival at 33 mg/kg [16]: 100% | survival at 3.7 mg/kg [17]: 100% | survival at 100 mg/kg [18]: 100% | survival at 100 mg/kg [19]: 100% | IC50 [20]: 161 nM | survival at 100 mg/kg [21]: 0% | survival at 100 mg/kg [22]: 100% | survival at 100 mg/kg [23]: 20% | survival at 1.2 mg/kg [27]: 100% | survival at 33 mg/kg [24]: 0% | survival at 100 mg/kg [25]: 100% | ED90 [26]: 11.7 mg/kg

Cc1c(Oc2cnc(C(=O)N3CC(O)(C4CC4)C3)cn2)ccc2c1B(O)OC2
survival at 0.1 mg/kg [1]: 0% | survival at 11 mg/kg [2]: 100% | survival at 3.7 mg/kg [3]: 100% | survival at 33 mg/kg [4]: 0% | survival at 11 mg/kg [5]: 100% | survival at 0.4 mg/kg [6]: 0% | survival at 33 mg/kg [7]: 100% | survival at 33 mg/kg [8]: 40% | survival at 11 mg/kg [9]: 100% | survival at 100 mg/kg [10]: 100% | survival at 100 mg/kg [11]: 100% | survival at 33 mg/kg [12]: 40% | survival at 33 mg/kg [13]: 100% | survival at 33 mg/kg [15]: 100% | survival at 33 mg/kg [16]: 100% | survival at 3.7 mg/kg [17]: 100% | survival at 100 mg/kg [18]: 100% | survival at 100 mg/kg [19]: 100% | IC50 [20]: 51.7 nM | survival at 100 mg/kg [21]: 0% | survival at 100 mg/kg [22]: 100% | survival at 100 mg/kg [23]: 100% | survival at 1.2 mg/kg [27]: 100% | survival at 33 mg/kg [24]: 100% | survival at 100 mg/kg [25]: 100% | ED90 [26]: 10.3 mg/kg
